# Data reported in article PMC7113734 (Antiviral Research, 2016).
# Read-outs that look alike come from different tables or passages of the source.
# Legend:
# [1] = test system: drug-resistant HIV-1 strains; assay: Antiviral activity against drug-resistant HIV-1 strains in MT-4; type: cell-based; settings: for EC50: MT-4
# [2] = test system: HIV attachment to HeLa-CD4-LTR-β-gal cells; assay: Attachment inhibition assay; type: cell-based, HIV-1; settings: Human immunodeficiency virus 1, read-out: Attachment inhibition EC50 ± SD
# [3] = test system: drug resistant clinical HIV isolates; assay: Antiviral activity against drug-resistant HIV-1 in PBMCs; type: cell-based; settings: Human immunodeficiency virus 1, PBMC
# HIVIIIB = assay: Cell-to-cell virus transmission assay in CEM-SS cells; type: cell-based, HIV-1
# HIV strain 92US727 = assay: Cell-to-cell virus transmission assay in fresh human PBMCs; type: cell-based, HIV-1
# In short: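 HIV-infected fresh human PBMCs treated 3 days with six concentrations of test compound. Passaged every 3 days for three passages at fixed compound concentration; 80% of culture volume replaced with fresh compound-containing medium and uninfected cells. Cell-free supernatants collected on sub-culture days for RT activity and extracellular p24 antigen. TCID50 per passage by endpoint dilution.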
# [4] = test system: HL2/3 cells expressing HIV-1 gp120 and gp41 fusing with HeLa-CD4-LTR-β-gal cells; assay: Fusion inhibition assay; type: cell-based; settings: read-out: Fusion inhibition EC50 ± SD
# In short: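 HeLa-CD4-LTR-β-Gal cells incubated with test compound for 1 h at 37°C/5% CO2, then co-cultured 48 h with HL2/3 cells. Cells lysed and β-galactosidase expression measured by chemiluminescent Gal-Screen.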
compound,measurement,setting,value
"Cc1cn([C@H]2C[C@H](N=[N+]=[N-])[C@@H](CO)O2)c(=O)[nH]c1=O [AZT, reference compound]",EC50,"[1]; Human immunodeficiency virus 1, read-out: Mean EC50 ± SD, positive control, AZT- and NNRTI-resistant, RT 4xAZT/L100I",4 nM
same,EC50,"[1]; Human immunodeficiency virus 1, read-out: Mean EC50 ± SD, positive control, AZT- and NNRTI-resistant, RT 4xAZT/Y181C",7 nM
same,EC50,"[1]; Human immunodeficiency virus 1, read-out: Mean EC50 ± SD, positive control, Atazanavir-resistant, PR I50L",1.5 nM
same,EC50,"[1]; Human immunodeficiency virus 1, read-out: Mean EC50 ± SD, positive control, Didanosine-resistant, RT L74V",2 nM
same,EC50,"[1]; Human immunodeficiency virus 1, read-out: Mean EC50 ± SD, positive control, Enfuviritide-resistant, Env V38A/N126K",1.5 nM
same,EC50,"[1]; Human immunodeficiency virus 1, read-out: Mean EC50 ± SD, positive control, Indinavir-, Ritonavir-resistant, PR I84V",2.5 nM
same,EC50,"[1]; Human immunodeficiency virus 1, read-out: Mean EC50 ± SD, positive control, Indinavir-, Ritonavir-resistant, PR V82A",3.5 nM
same,EC50,"[1]; Human immunodeficiency virus 1, read-out: Mean EC50 ± SD, positive control, Indinavir-, Ritonavir-resistant, PR V82F/I84V",2 nM
same,EC50,"[1]; Human immunodeficiency virus 1, read-out: Mean EC50 ± SD, positive control, Lamivudine-resistant, RT M184V",0.55 nM
same,EC50,"[1]; Human immunodeficiency virus 1, read-out: Mean EC50 ± SD, positive control, NNRTI-resistant, RT K103N/Y181C",2 nM
same,EC50,"[1]; Human immunodeficiency virus 1, read-out: Mean EC50 ± SD, positive control, NNRTI-resistant, RT K103N",0.9 nM
same,EC50,"[1]; Human immunodeficiency virus 1, read-out: Mean EC50 ± SD, positive control, NNRTI-resistant, RT L100I",0.65 nM
same,EC50,"[1]; Human immunodeficiency virus 1, read-out: Mean EC50 ± SD, positive control, NNRTI-resistant, RT V106A",2 nM
same,EC50,"[1]; Human immunodeficiency virus 1, read-out: Mean EC50 ± SD, positive control, NNRTI-resistant, RT V108I",1.5 nM
same,EC50,"[1]; Human immunodeficiency virus 1, read-out: Mean EC50 ± SD, positive control, NNRTI-resistant, RT V179D",1 nM
same,EC50,"[1]; Human immunodeficiency virus 1, read-out: Mean EC50 ± SD, positive control, NNRTI-resistant, RT Y181C",1 nM
same,EC50,"[1]; Human immunodeficiency virus 1, read-out: Mean EC50 ± SD, positive control, NNRTI-resistant, RT Y188C",1.5 nM
same,EC50,"[1]; Human immunodeficiency virus 1, read-out: Mean EC50 ± SD, positive control, Raltegravir-resistant, IN Q148H/G140S",2 nM
same,EC50,"[1]; Human immunodeficiency virus 1, read-out: Mean EC50 ± SD, positive control, Saquinavir-resistant, PR G48V/L90M",3.5 nM
"COc1cc(-c2ccc(/N=N/c3ccc4c(S(=O)(=O)O)cc(S(=O)(=O)O)c(N)c4c3O)c(OC)c2)ccc1/N=N/c1ccc2c(S(=O)(=O)O)cc(S(=O)(=O)O)c(N)c2c1O [Chicago sky blue, reference compound]",EC50,[2],0.64 µg/mL
"Cc1ccnc2c1NC(=O)c1cccnc1N2C1CC1 [NVP, reference compound]",EC50,"[1]; Human immunodeficiency virus 1, read-out: Mean EC50 ± SD, positive control, AZT-resistant, RT 4xAZT (D67N/K70R/T215Y/K219Q)",35 nM
"CC(C)c1nc(CN(C)C(=O)N[C@H](C(=O)N[C@@H](Cc2ccccc2)C[C@H](O)[C@H](Cc2ccccc2)NC(=O)OCc2cncs2)C(C)C)cs1 [RTV, reference compound]","Mean EC50 ± SD, positive control",[1]; {},RTV 0.06 ± 0.02 nM
"Cc1nnc(C(=O)NC(C)(C)c2nc(C(=O)NCc3ccc(F)cc3)c(O)c(=O)n2C)o1 [Raltegravir, reference compound]",EC50,"[3]; read-out: PBMC/HIV-1 EC50 ± SD, Multi-drug resistant AD. MDR",2980 ± 540 nM
same,EC50,"[3]; read-out: PBMC/HIV-1 EC50 ± SD, Multi-drug resistant MDR769",2370 ± 1510 nM
same,EC50,"[3]; read-out: PBMC/HIV-1 EC50 ± SD, NNRTI-resistant A17R",1990 ± 40 nM
same,EC50,"[3]; read-out: PBMC/HIV-1 EC50 ± SD, NNRTI-resistant N119",3540 ± 890 nM
same,EC50,"[3]; read-out: PBMC/HIV-1 EC50 ± SD, PI-resistant 144-44",3870 ± 3250 nM
same,EC50,"[3]; read-out: PBMC/HIV-1 EC50 ± SD, PI-resistant 1002-60",2970 ± 230 nM
same,EC50,"[3]; read-out: PBMC/HIV-1 EC50 ± SD, PI-resistant 1022-48",1320 ± 170 nM
same,EC50,"[3]; read-out: PBMC/HIV-1 EC50 ± SD, PI-resistant 1026-60",1770 ± 850 nM
same,EC50,"[3]; read-out: PBMC/HIV-1 EC50 ± SD, PI-resistant 1064-52",860 ± 490 nM
same,EC50,"[3]; read-out: PBMC/HIV-1 EC50 ± SD, Wild Type 92US727",10500 ± 12700 nM
"CC(C)(C)NC(=O)[C@@H]1C[C@@H]2CCCC[C@@H]2CN1C[C@@H](O)[C@H](Cc1ccccc1)NC(=O)[C@H](CC(N)=O)NC(=O)c1ccc2ccccc2n1 [Saquinavir, reference compound]",RT,"HIVIIIB; Passage 1, 20 nM",25 cpm
same,TCID50/mL,"HIVIIIB; Passage 1, 20 nM",0 TCID50/mL
same,p24,"HIVIIIB; Passage 1, 20 nM",794 pg/mL
same,RT,"HIVIIIB; Passage 2, 20 nM",107 cpm
same,TCID50/mL,"HIVIIIB; Passage 2, 20 nM",0 TCID50/mL
same,p24,"HIVIIIB; Passage 2, 20 nM",1589 pg/mL
same,RT,"HIVIIIB; Passage 3, 20 nM",68 cpm
same,TCID50/mL,"HIVIIIB; Passage 3, 20 nM",0 TCID50/mL
same,p24,"HIVIIIB; Passage 3, 20 nM",1085 pg/mL
same,RT,"HIV strain 92US727; Passage 1, 12.5 nM",281 cpm
same,TCID50/mL,"HIV strain 92US727; Passage 1, 12.5 nM",3.08 × 10^3 TCID50/mL
same,p24,"HIV strain 92US727; Passage 1, 12.5 nM",971 pg/mL
same,RT,"HIV strain 92US727; Passage 2, 12.5 nM",1394 cpm
same,TCID50/mL,"HIV strain 92US727; Passage 2, 12.5 nM",8.30 × 10^3 TCID50/mL
same,p24,"HIV strain 92US727; Passage 2, 12.5 nM",3505 pg/mL
same,RT,"HIV strain 92US727; Passage 3, 12.5 nM",7015 cpm
same,TCID50/mL,"HIV strain 92US727; Passage 3, 12.5 nM",1.09 × 10^5 TCID50/mL
same,p24,"HIV strain 92US727; Passage 3, 12.5 nM","61,275 pg/mL"
enfuvirtide [reference compound],EC50,[4],80 nM
